Measured values reported in ChEMBL document CHEMBL1287785, “Synthesis and in vitro evaluation of novel coumarin-chalcone hybrids as potential anticancer agents” (Bioorg Med Chem Lett, 2010).
pIC50: −log10 of the molar value.

Legend:
Assay type in all cases: functional, cell-based; call rule not given here
C-33-A = experiment: Cytotoxicity against human C33A cells after 48 hrs by sulforhodamine B assay; conditions: for IC50: c-33-a; for pIC50: Homo sapiens, C-33-A, 48 h, read-out: IC50
Summary of the method: (§1)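 Cells kept below passage 15 in recommended medium with 10% FBS, gentamycin and amphotericin B, 37 °C, 5% CO₂. Seeded at 1 × 10⁴ cells/well overnight, then given serial two-fold dilutions (100 to 1.6) for 48 h, with untreated controls. Fixed in ice-cold 50% TCA, stained with 0.4% SRB in 1% acetic acid, read at 540 nm. IC₅₀ from dose–response curves of % growth inhibition.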

NIH3T3 = experiment: Cytotoxicity against mouse NIH/3T3 cells after 48 hrs by sulforhodamine B assay; conditions: for IC50: nih3t3; for pIC50: Mus musculus, NIH3T3, 48 h, read-out: IC50; summary of the method: as §1
MCF7 = experiment: Cytotoxicity against human MCF7 cells after 48 hrs by sulforhodamine B assay; conditions: for IC50: mcf7; for pIC50: Homo sapiens, MCF7, 48 h, read-out: IC50; summary of the method: as §1
KB = experiment: Cytotoxicity against human KB cells after 48 hrs by sulforhodamine B assay; conditions: for IC50: kb; for pIC50: Homo sapiens, KB, 48 h, read-out: IC50; summary of the method: as §1
A549 = experiment: Cytotoxicity against human A549 cells after 48 hrs by sulforhodamine B assay; conditions: for IC50: a549; for pIC50: Homo sapiens, A549, 48 h, read-out: IC50; summary of the method: as §1

Structure (SMILES)	IC50 (C-33-A)	IC50 (NIH3T3)	IC50 (MCF7)	IC50 (KB)	IC50 (A549)	pIC50 (C-33-A)	pIC50 (KB)	pIC50 (MCF7)	pIC50 (A549)	pIC50 (NIH3T3)
CC(=O)c1cc2cc(/C=C/C(=O)c3ccc(Cl)cc3)c3ccccc3c2oc1=O	Not Active	Not Active	Not Active	Not Active	Not Active					
COC(=O)c1cc2cc(/C=C/C(=O)c3ccc(Cl)cc3)c3ccccc3c2oc1=O	Not Active	Not Active	Not Active	Not Active	Not Active					
CCOC(=O)c1cc2cc(/C=C/C(=O)c3ccccc3)c3ccccc3c2oc1=O	Not Active	Not Active	Not Active	Not Active	Not Active					
CCOC(=O)c1cc2cc(/C=C/C(=O)c3ccc(C)cc3)c3ccccc3c2oc1=O	Not Active	Not Active	Not Active	Not Active	Not Active					
CCOC(=O)c1cc2cc(/C=C/C(=O)c3ccc(Cl)cc3)c3ccccc3c2oc1=O	Not Active	Not Active	Not Active	Not Active	Not Active					
CCC(C)c1cc(C=O)cc2cc(C(=O)OC)c(=O)oc12 (configuration not stated)		Not Active	Not Active		Not Active	4.06	3.84			
CCOC(=O)c1cc2cc(C=O)cc(C(C)CC)c2oc1=O (configuration not stated)		Not Active				4.19	3.88			
CCC(C)c1cc(/C=C/C(=O)c2ccc(Cl)cc2)cc2cc(C(C)=O)c(=O)oc12 (configuration not stated)	Not Active	Not Active	Not Active	Not Active	Not Active					
CCC(C)c1cc(/C=C/C(=O)c2ccccc2)cc2cc(C(=O)OC)c(=O)oc12 (configuration not stated)		Not Active				5.20	4.87	4.94	4.97	
CCC(C)c1cc(/C=C/C(=O)c2ccc(Cl)cc2)cc2cc(C(=O)OC)c(=O)oc12 (configuration not stated)						5.23	4.55	4.97	4.78	4.37
CCOC(=O)c1cc2cc(/C=C/C(=O)c3ccccc3)cc(C(C)CC)c2oc1=O (configuration not stated)		Not Active				5.09	4.98	4.06	4.89	
CCOC(=O)c1cc2cc(/C=C/C(=O)c3ccc(C)cc3)cc(C(C)CC)c2oc1=O (configuration not stated)		Not Active				5.44	4.75	4.09	4.48	
CCOC(=O)c1cc2cc(/C=C/C(=O)c3ccc(Cl)cc3)cc(C(C)CC)c2oc1=O (configuration not stated)						5.34	4.84	4.96	4.89	4.42
CC(=O)c1cc2cc(C=O)c3ccccc3c2oc1=O		Not Active			Not Active	4.14	3.96	3.83		
CCC(C)c1cc(C=O)cc2cc(C(C)=O)c(=O)oc12 (configuration not stated)		Not Active			Not Active	4.15	3.75	3.85		
COC(=O)c1cc2cc(C=O)c3ccccc3c2oc1=O						4.52	4.24	4.21	4.12	4.18
CCOC(=O)c1cc2cc(C=O)c3ccccc3c2oc1=O		Not Active			Not Active	4.03	3.91	3.81		
CC(=O)c1cc2cc(/C=C/C(=O)c3ccccc3)c3ccccc3c2oc1=O	Not Active	Not Active	Not Active	Not Active	Not Active					
CC(=O)c1cc2cc(/C=C/C(=O)c3ccc(C)cc3)c3ccccc3c2oc1=O	Not Active	Not Active	Not Active	Not Active	Not Active					
COC(=O)c1cc2cc(/C=C/C(=O)c3ccccc3)c3ccccc3c2oc1=O		Not Active			Not Active	4.20	4.04	3.99		
COC(=O)c1cc2cc(/C=C/C(=O)c3ccc(C)cc3)c3ccccc3c2oc1=O		Not Active			Not Active	4.28	4.15	3.93		
COc1cccc2c1C(=O)c1c(O)c3c(c(O)c1C2=O)C[C@@](O)(C(=O)CO)C[C@@H]3O[C@H]1C[C@H](N)[C@H](O)[C@H](C)O1 [DOXORUBICIN]						6.09	6.66	6.21	6.28	
